Data published in ChEMBL document CHEMBL3593158, “Dirchromones: Cytotoxic Organic Sulfur Compounds Isolated from Dirca palustris” (J Nat Prod, 2015).
pIC50: −log10 of the molar value. Values after ≈ are worked out from the molar mass of the structure shown. Active and inactive are the calls of the source. The rule behind the calls is not given here.

Legend:
Staphylococcus aureus = test: Antibacterial activity against Staphylococcus aureus ATCC 25923 incubated for 24 hrs by microdilution method; format: functional
In short: (§1)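 Modified microdilution in nutrient broth with exponentially growing bacteria per well: E. coli at 5 × 10^3, S. aureus at 3.5 × 10^4. Increasing compound concentrations were dissolved in DMSO and diluted in broth (final DMSO 0.1% v/v). Plates incubated 24 h at 37 °C.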

A549 [1] = test: Cytotoxicity against human A549 cells assessed as inhibition of cell growth incubated for 48 hrs by Hoechst assay; format: functional, cell-based; settings: A549, 48 h
In short: (§2)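 Cells from ATCC, grown in MEM with Earle's salts, 10% fetal calf serum, vitamins, sodium pyruvate, nonessential amino acids and penicillin/streptomycin at 37 °C in humidified 5% CO2. 5 × 10^3 exponentially growing cells per well adhered for 16 h, then were exposed 48 h to increasing concentrations in medium (final DMSO 0.5% v/v). Hoechst staining read-out; IC50 is the concentration inhibiting growth by 50%.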

[2] = Cytotoxicity against human DLD1 cells assessed as inhibition of cell growth incubated for 48 hrs by Hoechst assay; format: functional, cell-based; settings: DLD-1, 48 h; in short: as §2
[3] = Cytotoxicity against human WS1 cells assessed as inhibition of cell growth incubated for 48 hrs by Hoechst assay; format: cell-based; settings: WS1, 48 h; in short: as §2
Escherichia coli = test: Antibacterial activity against Escherichia coli ATCC 25922 incubated for 24 hrs by microdilution method; format: functional, organism-based; in short: as §1
Candida albicans = test: Antifungal activity against Candida albicans incubated for 24 hrs by microdilution method; format: functional, organism-based
In short: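 Yeast tested by modified microdilution at 2 × 10^3 C. albicans per well in Sabouraud dextrose. Compounds were dissolved in DMSO, diluted in Sabouraud dextrose and added at increasing concentrations (final DMSO 0.1% v/v). Plates incubated 24 h at 37 °C.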

A549 [4] = test: Selectivity index, ratio of IC50 for human A549 cells to IC50 for human DLD1 cells; format: functional
DLD-1 = test: Selectivity index, ratio of IC50 for human WS1 cells to IC50 for human DLD1 cells; format: functional

## COc1cc2oc(/C=C/[S+](C)[O-])cc(=O)c2cc1OC (stereo not drawn)
Staphylococcus aureus; ATCC 25923, 24 h
  MIC90: 18.4 µg/mL (≈ 62.5 µM)
A549 [1]
  pIC50: < 5.00
[2]
  pIC50: 5.38
[3]
  pIC50: < 5.00
Escherichia coli
  Activity: inactive
Candida albicans
  Activity: inactive

## COc1cc2oc(/C=C/[S+](C)[O-])cc(=O)c2cc1O (stereo not drawn)
Staphylococcus aureus; ATCC 25923, 24 h
  MIC90: 14 µg/mL (≈ 49.9 µM)
A549 [1]
  pIC50: < 5.00
[2]
  pIC50: < 5.00
[3]
  pIC50: < 5.00
Escherichia coli
  Activity: inactive
Candida albicans
  Activity: inactive

## COc1ccc2c(=O)cc(/C=C/[S+](C)[O-])oc2c1 (stereo not drawn)
Staphylococcus aureus; ATCC 25923, 24 h
  MIC90: 8.3 µg/mL (≈ 31.4 µM)
A549 [1]
  pIC50: 4.98
[2]
  pIC50: 5.74
[3]
  pIC50: 5.05
Escherichia coli
  Activity: inactive
Candida albicans
  Activity: inactive
A549 [4]
  Ratio IC50: 5.8
DLD-1
  Ratio IC50: 5

## COc1ccc2c(=O)cc(/C=C/[S+](C)[O-])oc2c1OC (stereo not drawn)
Staphylococcus aureus; ATCC 25923, 24 h
  MIC90: 18.4 µg/mL (≈ 62.5 µM)
A549 [1]
  pIC50: < 5.00
[2]
  pIC50: 5.48
[3]
  pIC50: < 5.00
Escherichia coli
  Activity: inactive
Candida albicans
  Activity: inactive

## COc1ccc2c(=O)cc(/C=C/[S+](C)[O-])oc2c1O (stereo not drawn)
Staphylococcus aureus; ATCC 25923, 24 h
  MIC90: 14 µg/mL (≈ 49.9 µM)
A549 [1]
  pIC50: < 5.00
[2]
  pIC50: < 5.00
[3]
  pIC50: < 5.00
Escherichia coli
  Activity: inactive
Candida albicans
  Activity: inactive

## GENTAMICIN
Staphylococcus aureus
  MIC90: 0.04 µg/mL

## COc1cc([C@@H]2c3cc4c(cc3[C@@H](O[C@@H]3O[C@@H]5CO[C@@H](C)O[C@H]5[C@H](O)[C@H]3O)[C@H]3COC(=O)[C@H]23)OCO4)cc(OC)c1O [ETOPOSIDE]
A549 [1]
  pIC50: 6.32
[2]
  pIC50: 5.48
[3]
  pIC50: < 5.00

## C[S+]([O-])/C=C/c1cc(=O)c2cc(O)ccc2o1 (stereo not drawn)
Staphylococcus aureus; ATCC 25923, 24 h
  MIC90: 7.8 µg/mL (≈ 31.2 µM)
A549 [1]
  pIC50: < 5.00
[2]
  pIC50: < 5.00
[3]
  pIC50: < 5.00
Escherichia coli
  Activity: inactive
Candida albicans
  Activity: inactive

## C[S+]([O-])/C=C/c1cc(=O)c2ccccc2o1 (stereo not drawn)
Staphylococcus aureus; ATCC 25923, 24 h
  MIC90: 3.7 µg/mL (≈ 15.8 µM)
A549 [1]
  pIC50: 5.00
[2]
  pIC50: 6.00
[3]
  pIC50: 5.05
Escherichia coli
  Activity: inactive
Candida albicans
  Activity: inactive
A549 [4]
  Ratio IC50: 10
DLD-1
  Ratio IC50: 9

## COc1ccc2oc(/C=C/[S+](C)[O-])cc(=O)c2c1 (stereo not drawn)
Staphylococcus aureus; ATCC 25923, 24 h
  MIC90: 4.1 µg/mL (≈ 15.5 µM)
A549 [1]
  pIC50: 5.05
[2]
  pIC50: 5.96
[3]
  pIC50: 5.22
Escherichia coli
  Activity: inactive
Candida albicans
  Activity: inactive
A549 [4]
  Ratio IC50: 8.2
DLD-1
  Ratio IC50: 5
